The nature of data set [1]: Toxicity in SCID mouse assessed as drug tolerability at 25 mg/kg, iv administered every other day for 1 week. The class given is organism-based. Conditions: in vivo, 168 h.
Another data set has as its system HL-60. The data set is described as follows: Growth inhibition of human HL60 cells after 7 days by WST-8 assay. In kind it is functional, cell-based. Conditions: HL-60, 168 h. Put shortly: (§1)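 Cells cultured in IMDM or RPMI 1640 with 10% FBS at 37 °C, 5% CO2. Growth read by WST-8 at 450 nm after at least 1 h with reagent. Signals normalized to untreated cells and IC50 fitted by nonlinear regression; mean and SD from three independent experiments.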
(Formazan colour is commonly taken as a measure of viable cells.)

Data set [2] can be described thus: Toxicity in CB-17 SCID mouse xenografted with human MV4-11 cells assessed as effect on clinical signs at 10 to 25 mg/kg, iv administered every other day for 1 week (11 doses). In kind it is organism-based. Conditions: in vivo, 168 h. The method, boiled down:
(§2)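 Female C.B-17 SCID mice inoculated s.c. in the flank with 5 × 10^6 MV4;11 cells in 0.1 mL 1:1 PBS/Matrigel (final Matrigel 5 mg/mL). Dosed IV every other day, 3 times per week, 11 doses in total; vehicle-only control group. Tumor volume by calipers as (A × B²)/2, and body weight, measured 2–3 times weekly during treatment and at least weekly afterward. Toxicity signs monitored.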
(In general: Xenograft models place foreign cells or tissue in a host animal.)

Data set [3] deals with MV4-11. In words: Antitumor activity against human MV4-11 cells xenografted in CB-17 SCID mouse assessed as tumor volume at 25 mg/kg, iv administered every other day for 1 week (11 doses) and measured on day 35 post treatment (reference value: 92 mm3). The class given is functional.
The subject of data set [4] is MV4-11. In words: Antitumor activity against human MV4-11 cells xenografted in CB-17 SCID mouse assessed as tumor growth inhibition at 25 mg/kg, iv administered every other day for 1 week (11 doses) and measured on day 35 post treatment relative to control. The class given is functional. Conditions: MV4-11, iv, read-out: TGI.
The test system of data set [5] is Mus musculus. In words: Downregulation of Hoxa9 expression in tumors of CB-17 SCID mouse xenografted with human MV4-11 cells at 10 mg/kg, iv administered as single dose and measured after 24 hrs by RT-qPCR analysis. In kind it is functional, organism-based. The method, boiled down:
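MV4;11 subcutaneous xenografts in female C.B-17 SCID mice; single IV dose of 10 mg/kg or vehicle. Tumors collected 24 h post-dose, 3 mice per group, snap-frozen and powdered. Total RNA converted to cDNA; HOXA9, MEIS1 and GAPDH measured by TaqMan real-time PCR; relative expression by comparative Ct.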

Data set [6] has as its target T1, Menin (Homo sapiens) (UniProt O00255).
T1 sequence (whole entry): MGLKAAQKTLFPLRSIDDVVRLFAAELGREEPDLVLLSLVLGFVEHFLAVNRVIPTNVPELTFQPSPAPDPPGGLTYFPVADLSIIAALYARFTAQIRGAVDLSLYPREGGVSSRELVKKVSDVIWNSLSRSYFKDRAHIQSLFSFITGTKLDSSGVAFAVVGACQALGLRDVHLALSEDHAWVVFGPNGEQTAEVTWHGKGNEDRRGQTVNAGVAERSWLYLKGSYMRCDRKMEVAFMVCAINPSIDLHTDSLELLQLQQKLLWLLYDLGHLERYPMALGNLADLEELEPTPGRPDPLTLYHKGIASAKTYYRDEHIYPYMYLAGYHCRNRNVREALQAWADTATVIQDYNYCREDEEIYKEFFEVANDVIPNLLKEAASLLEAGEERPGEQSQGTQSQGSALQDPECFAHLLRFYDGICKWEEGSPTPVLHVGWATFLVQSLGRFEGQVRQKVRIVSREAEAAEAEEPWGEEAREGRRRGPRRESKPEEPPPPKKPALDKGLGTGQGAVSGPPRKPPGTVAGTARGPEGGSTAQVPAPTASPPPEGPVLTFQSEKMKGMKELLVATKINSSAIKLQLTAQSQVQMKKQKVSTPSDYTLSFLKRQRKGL
The data set is described as follows: Covalent binding affinity to human menin assessed as protein-compound complex formation at protein to compound ratio of 1:1.2 after 1 hr by LC-MS analysis relative to control. Put shortly: (§3)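 Diluted to 1 mg/mL, then run on reverse-phase C4 LC with a 5–100% MeCN/0.2% formic acid gradient and Q-TOF MS. Intact masses obtained by maximum-entropy deconvolution.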

The subject of a further data set is MOLM-13. In words: Growth inhibition of human MOLM13 cells after 7 days by WST-8 assay. In kind it is functional, cell-based. Conditions: MOLM-13, 168 h. Put shortly: as §1
The target in the next data set is T2, Menin (Homo sapiens, UniProt O00255).
T2 sequence (O00255 whole entry): T1 sequence (whole entry)
The data set is described as follows: Inhibition of fluorescent labeled tracer binding to Menin (unknown origin) after 1 hr by fluorescence polarization competitive binding assay. Put shortly:
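Competitive FP assay: 4 nM menin and 2 nM fluorescein-labeled tracer (final concentrations) in PBS with 100 μg/mL bovine γ-globulin and 0.01% Triton X-100. Compounds added from DMSO at varying concentrations and incubated 1 h at room temperature. IC50 obtained by nonlinear sigmoidal fitting of the FP decrease against total compound concentration.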
A general note: In fluorescence polarisation assays a small probe gives low polarisation when free and higher when bound to something large.

In data set [7] the test system is MV4-11. In words: Antitumor activity against human MV4-11 cells xenografted in CB-17 SCID mouse assessed as effect on tumor growth at 10 mg/kg, iv administered every other day for 1 week (11 doses). The class given is functional, organism-based. The method, boiled down:
as §2

Data set [8] is described as follows: Toxicity in CB-17 SCID mouse xenografted with human MV4-11 cells assessed as effect on body weight at 10 to 25 mg/kg, iv administered every other day for 1 week (11 doses). Conditions: in vivo, 168 h. In kind it is organism-based. The method, boiled down:
as §2

Data set [9] has as its target T1, Menin (Homo sapiens). The data set is described as follows: Covalent binding affinity to human menin assessed as protein-compound complex formation at protein to compound ratio of 1:1.2 measured after overnight incubation by LC-MS analysis relative to control. The method, boiled down:
as §3

For data set [10], the system named is MV4-11. In words: Growth inhibition of human MV4-11 cells after 7 days by WST-8 assay. In kind it is functional, cell-based. Conditions: MV4-11, 168 h. The method, boiled down:
as §1

A short description of data set [11]: Toxicity in SCID mouse assessed as drug tolerability at 10 mg/kg, iv administered every other day for 1 week. The note with it: in vivo, 168 h. In kind it is organism-based.
Data set [12] deals with Mus musculus. In words: In vivo inhibition of Menin-MLL protein-protein interaction in CB-17 SCID mouse xenografted with human MV4-11 cells assessed as reduction in HOXA9 expression in tumor at 25 mg/kg, iv measured after 6 to 24 hrs by RT-qPCR analysis. In kind it is functional, organism-based. The method, boiled down:
(§4)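 MV4;11 flank xenografts in female C.B-17 SCID mice given a single 25 mg/kg IV dose or vehicle. Tumors harvested at 6, 24 and 48 h, 3 mice per time point, and frozen in liquid N2. RNA extracted; HOXA9 and MEIS1, with GAPDH, quantified by TaqMan qRT-PCR using the comparative Ct method.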

For data set [13], the system named is Mus musculus. The data set is described as follows: In vivo inhibition of Menin-MLL protein-protein interaction in CB-17 SCID mouse xenografted with human MV4-11 cells assessed as reduction in MEIS1 expression in tumor at 25 mg/kg, iv measured after 6 to 24 hrs by RT-qPCR analysis. In kind it is functional, organism-based. Put shortly:
as §4

Data set [14] has as its system Mus musculus. The data set is described as follows: Downregulation of MEIS1 expression in tumors of CB-17 SCID mouse xenografted with human MV4-11 cells at 10 mg/kg, iv administered as single dose and measured after 24 hrs by RT-qPCR analysis relative to control. The class given is functional. Put shortly: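 Female C.B-17 SCID mice bearing subcutaneous MV4;11 flank xenografts were given a single IV dose (vehicle control). Tumors were harvested at 24 h, 3 mice per time point, snap-frozen in liquid N2 and ground. Total RNA was reverse-transcribed, and HOXA9, MEIS1 and GAPDH were measured by TaqMan real-time PCR. Relative expression was calculated by the comparative Ct method.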

Each structure is given as a SMILES string. Calls of active or inactive are those of the source. The calls are words filed in the database; no cut-off is given here. Where only a bound is given, the exact number is not on record here.

Results on one compound are retold here after ChEMBL document CHEMBL4342524, “Discovery of M-808 as a Highly Potent, Covalent, Small-Molecule Inhibitor of the Menin-MLL Interaction with Strong In Vivo Antitumor Activity” (J Med Chem, 2020).

What is called IC50 is the concentration needed to halve the response being measured. On to `COC(=O)N[C@H]1CCC[C@@H]1[C@](CN1CCC1)(c1cccc(F)c1)C1CCN(CC2CN(c3ccc(S(=O)(=O)C4CN(C(=O)/C=C/CN5CCCCC5)C4)cc3)C2)CC1`, for which the Activity entry is “Non-Toxic” in [1]; “Non-Toxic” in data set [2]; 59 mm3 in the data set with MV4-11 [3]; 75% on Menin (Homo sapiens) [6]; “Non-Toxic” in data set [8]; 100% at Menin (Homo sapiens) [9]. Also, the Activity entry in data set [11] was “Non-Toxic”. Moreover, the IC50 stood at 2800 nM in the data set with HL-60, 4 nM in the data set on MOLM-13, 2.6 nM on Menin and 1 nM with MV4-11 [10]. In addition, the inhibition in vivo at 25 mg/kg in the data set with MV4-11 [4] is 97%. The outcome in the data set on Mus musculus [5] was Active. The outcome in the data set on MV4-11 [7] was inactive. The inhibition entry in the data set on Mus musculus [12] and in the data set on Mus musculus [13] was “Active” in each case. Further, the “fold change (FC)” value with Mus musculus [14] is reported as above 2.
